High-throughput results as filed in PubChem BioAssay.
PostGolgi yeast: phenotypic screen on post-Golgi transport, primary screen. post-Golgi transport phenotypic cell assay. inhibition, % at 10 µM. hit rate 0.9% among 98,000;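 note: yeast cells grown in 1536-well plates; yeast grown about 18 h at 30C before absorbance read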
Ecoli tolC: growth inhibitors of E. coli tolC mutant, primary screen, strain BW25113 ΔtolC::kan, 384-well; hit rate 2.2% among 65,000; AID 573, 2007; growth inhibition, % at 10 µM (by protocol); OD615;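 active = growth inhibition at or above a cutoff equal to the mean over every tested compound plus 3 SD, cut at about 60% in these data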;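 note: growth measured after 20 h incubation at 37 °C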
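Test system: E. coli BW25113 ΔtolC::kan bacteria | Medium: Kanamycin-containing LB broth (50 µg/mL) | Dosing: One dose of 10 µM final | Times: 20 h incubation with compound, 37 °C | Detection: Optical density read at 615 nm | Read-out basis: Percent growth inhibition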
Ecoli WT expand: growth inhibitors of wild-type E. coli, primary screen, strain BW25113, expanded library, OD600. OD600 absorbance. hit rate 0.15% among 98,000. growth inhibition, % at 100 µM;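 active = growth inhibition above about 50% at one test dose, limit read from the data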;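 note: growth measured after 20 h incubation at 37 °C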
PostGolgi ctrl: growth inhibition of yeast control strain, primary screen, counter-screen for post-Golgi transport modulator project | efflux-deficient yeast background strain, growth absorbance A615, 16 h | inhibition, % at 10 µM | hit rate 5% among 98,000 | AID 738, 2007
A number is an active result; n = inactive; x = no result shown. Most compounds without a hit are left out; they make up all but 6.3% or so of the library. Cut-off read from the data, not from the text of the source, unless noted: active = inhibition above about 30%; inactive = the rest.

SMILES	PostGolgi yeast	Ecoli tolC	Ecoli WT expand	PostGolgi ctrl
O=C(CN1CCN(C(=O)c2ccccc2F)CC1)Nc1ccc(Br)cc1	n	n	n	n
CC(=O)C1=C(O)C(=O)N(CCCn2ccnc2)C1c1ccc(C)cc1 (stereo unspecified)	n	x	n	n
O=C(OCc1cnc(Cl)s1)c1ccccc1Cl	n	x	n	n
C/C(=N\NC(=O)COc1ccc([N+](=O)[O-])cc1)C(C)(C)C	n	x	n	n
COCCNc1cc(C)nc2c3c(C)cc(C)nc3nn12	47	n	n	n
Cc1ccc(OCc2nnc(SCC(=O)CC(=O)Nc3ccccc3)o2)cc1	n	n	n	33.0
COc1cc2c(cc1NC(=O)CSc1nnc(COc3ccc(Cl)cc3)n1C)oc1ccccc12	n	x	n	35
COc1cc(C)c(C(C)C)cc1S(=O)(=O)NCCCn1ccnc1	n	n	n	n
CCCCN(CC)C(=O)Cc1c(C(=O)O)[nH]c2ccc(Cl)cc12	n	n	n	32
CCc1ccc(C2CC(=O)N3CN(c4ccccc4)CSC3=C2C#N)cc1 (stereo unspecified)	n	n	n	n
Cc1scc(C(=O)N/N=C/c2ccc(OCC(C)C)cc2)c1C	n	x	n	n
CCOC(=O)C(C)Sc1nnc(Cc2cc(=O)[nH]c(=O)[nH]2)n1-c1cccc(OC)c1 (stereo unspecified)	n	n	n	32
Cc1c(NS(=O)(=O)c2cccc(C(=O)NCc3ccc(Cl)cc3)c2)c(=O)n(-c2ccccc2)n1C	n	x	n	30.9
COc1ccc(-n2c(COc3ccccc3)nnc2SCc2ccc(C#N)cc2)cc1	n	63.4	n	n
Cc1cc(N2C(=O)C3C4c5ccccc5C(c5ccccc54)C3C2=O)no1 (stereo unspecified)	n	n	n	n
CCn1c(C)cc2c(c1=O)C(c1ccccc1)C(C(=O)OC)=C(N)O2 (stereo unspecified)	n	x	n	n
CN(Cc1ccccc1)Cc1nc2c(c(=O)n(C)c(=O)n2C)n1CCc1ccccc1	x	n	x	x
CC(=O)c1c(C)[nH]c(C(=O)NCc2ccccc2Cl)c1C	n	n	n	n
Clc1ccc(-c2nnc(Sc3nc4ccccc4o3)c3ccccc23)cc1	n	x	n	57
O=C(NCC1COc2ccccc2O1)c1ccc(Cl)cc1 (stereo unspecified)	58	n	n	n
CC(=O)c1sc(Nc2nc3ccc(F)cc3s2)nc1C	n	n	n	n
CC(NC(=O)C(Cc1ccccc1)N1C(=O)C2C3CCC(C3)C2C1=O)c1ccccc1 (stereo unspecified)	n	x	n	31.7
CCCCNC(=O)CS(=O)Cc1nc(-c2ccc(C)cc2)oc1C (stereo unspecified)	n	n	n	n
COc1ccc(Nc2nnc(-c3ccc(N4CCOCC4)c([N+](=O)[O-])c3)c3ccccc23)cc1	n	x	n	n
CCC1SC(=NC(=O)c2ccc(Cl)c(Cl)c2)NC1=O (stereo unspecified)	n	n	n	35
SMILES	PostGolgi yeast	Ecoli tolC	Ecoli WT expand	PostGolgi ctrl
COc1cccc(N(C(=O)c2cccs2)c2nc3ccccc3s2)c1	n	n	n	n
CCOC(=O)c1c(NC(=O)CC2SC(N)=NC2=O)sc2c1CCCC2 (stereo unspecified)	n	x	n	n
O=C1CC(N2CCN(Cc3ccc4c(c3)OCO4)CC2)C(=O)N1c1ccccc1 (stereo unspecified)	n	n	n	40.0
O=C(NC12CC3CC(CC(C3)C1)C2)C12CC3CC(C1)CC(n1cnc(Cl)n1)(C3)C2	n	x	n	45
CCCOc1cccc(C(=O)Nc2cc(NC(=O)c3ccco3)ccc2OC)c1	n	n	n	41
C/C(=C1/SC(N2CCCC2)=NC1=O)c1ccc(Br)cc1	n	n	n	33
CCOC(=O)Cc1c(C)nc2cc(-c3ccc(Cl)cc3)[nH]n2c1=O	n	n	n	n
Cc1nn(CCc2n[nH]c(=S)n2C2CCCCC2)c(C)c1Br	n	x	n	n
c1ccc(-c2nc(NCc3cccnc3)c3oc4ccccc4c3n2)cc1	n	n	n	55.0
O=C(CN(Cc1ccc(F)cc1)C(=O)c1ccco1)NCc1ccc(F)cc1	n	n	n	n
CC(=O)c1c(C(C)=O)c(C)n(NC(=O)c2ccc(Cl)cc2)c1C	31.2	x	n	n
CCCCOc1ccc(-c2c(C#N)c(N)nc(SCC(N)=O)c2C#N)cc1	n	70	n	n
Cc1cc(/C=N/n2cnnc2)c(C)n1-c1ccc(OCc2ccc(Cl)cc2)cc1	n	x	n	78
CC(C)(C)c1ccc(C(=O)OCCNC(=O)c2c(Cl)nc3ccccn23)cc1	n	x	n	37
CCn1cc(C(=O)O)c(=O)c2cc3c(cc21)OCO3	x	100.0	x	x
CCOc1ccccc1NC(=O)CCC(=O)Nc1ccccc1OCC	n	x	n	n
Cc1ccc(SCCNS(=O)(=O)c2ccc(F)cc2)cc1	n	n	n	48
C=CCNc1nc2c(c(=O)n(C)c(=O)n2C)n1CC(=C)C	x	n	x	x
COCc1cc(C)nc2sc(C(=O)OC)c(N)c12	n	n	n	n
COc1ccc(N(CC(=O)NC(C)C)S(=O)(=O)c2ccc(NC(C)=O)cc2)cc1	n	x	n	n
COc1ccc(C)cc1NC(=O)C1CC(=O)OC12CCCCC2 (stereo unspecified)	n	n	n	n
Cc1c(NC(=O)CC(=O)Nc2c(C)n(C)n(-c3ccccc3)c2=O)c(=O)n(-c2ccccc2)n1C	n	n	n	n
Cn1c(=O)c2cc(NC(=O)c3ccccc3Cl)c(=O)oc2n(C)c1=O	n	n	n	n
Fc1ccccc1N1CCN(C(c2ccccn2)c2nnnn2C2CCCCC2)CC1 (stereo unspecified)	n	n	n	40.5
N#Cc1cccc(-c2cn(S(=O)(=O)c3ccc(Cl)cc3)nc2N)c1	n	n	n	31
SMILES	PostGolgi yeast	Ecoli tolC	Ecoli WT expand	PostGolgi ctrl
CCOc1ccc(N2C(=O)C(Cl)=C(Nc3ccccc3O)C2=O)cc1	n	x	n	n
COc1cc(NS(=O)(=O)c2ccc(Br)cc2)c(OC)cc1NC(=O)c1ccco1	n	76	n	n
O=c1ccsn1Cc1ccccc1	n	100	100	n
CCOC(=O)c1nnc(-c2ccccc2)nc1NCc1ccccc1	n	x	n	35.2
O=C(CN1CCCC1)N1CCCc2c1c(=O)oc1ccc(OCc3ccccc3)cc21	n	n	n	36
Cn1c(=O)c(C(=O)CSc2nncs2)c(N)n(Cc2ccccc2)c1=O	n	n	n	n
CC(C)(C)OC(=O)NCCc1nnc(SCc2ccc(Cl)cc2)o1	n	x	n	n
CCNc1nc(NC(C)C)nc(N(C#N)Cc2ccccc2)n1	n	67	n	n
CCOc1ccccc1N/C=C/C(=O)C(C)(C)C	n	n	n	32.9
CC1CCN(CC(O)COCCC23CC4CC(CC(C4)C2)C3)CC1 (stereo unspecified)	n	x	n	n
O=C1c2ccccc2C(Nc2ccc(F)c(Cl)c2)N1c1ccccn1 (stereo unspecified)	n	n	n	n
